How the values were obtained:
[1] = target: T1, Adrenergic receptor beta (Homo sapiens, UniProt P08588+P07550+P13945); conditions: Cavia porcellus
[2] = target: T2, Adrenergic receptor alpha-1 (Rattus norvegicus) (UniProt P15823+P23944+P43140); assay: (§1) Tested for Alpha adrenergic receptor antagonistic activity on isolated rat vas deferens; assay type: functional, tissue-based
How it was run: (§2)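 Isolated rat vas deferens; contractions recorded isometrically with a force-displacement transducer.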

[3] = target: T1, Adrenergic receptor beta; assay: Inhibition of beta adrenergic receptor on isolated guinea pig atria against isoprenaline at 4E-8M; parameters: species or system Cavia porcellus; conditions: target entry is the homologue from another species
[4] = target: T3, Adrenergic receptor alpha-1 (Rattus norvegicus, UniProt P15823+P23944+P43140); assay: as §1; assay type: functional, tissue-based
T3 sequence (P15823 whole entry): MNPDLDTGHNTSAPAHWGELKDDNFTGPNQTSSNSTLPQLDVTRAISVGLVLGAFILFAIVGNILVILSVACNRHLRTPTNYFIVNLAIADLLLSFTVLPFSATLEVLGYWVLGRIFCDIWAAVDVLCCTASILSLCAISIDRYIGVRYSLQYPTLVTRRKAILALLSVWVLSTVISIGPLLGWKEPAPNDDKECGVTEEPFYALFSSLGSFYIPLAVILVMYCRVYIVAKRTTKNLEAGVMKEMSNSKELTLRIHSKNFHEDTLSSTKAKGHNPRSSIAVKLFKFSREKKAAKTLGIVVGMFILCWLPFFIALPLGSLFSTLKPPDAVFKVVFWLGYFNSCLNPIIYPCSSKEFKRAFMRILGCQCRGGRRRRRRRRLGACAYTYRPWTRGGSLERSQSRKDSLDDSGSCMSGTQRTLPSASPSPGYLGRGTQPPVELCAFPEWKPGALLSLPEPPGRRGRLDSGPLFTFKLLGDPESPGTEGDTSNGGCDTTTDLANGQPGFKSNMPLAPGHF
T3 sequence (P23944 whole entry): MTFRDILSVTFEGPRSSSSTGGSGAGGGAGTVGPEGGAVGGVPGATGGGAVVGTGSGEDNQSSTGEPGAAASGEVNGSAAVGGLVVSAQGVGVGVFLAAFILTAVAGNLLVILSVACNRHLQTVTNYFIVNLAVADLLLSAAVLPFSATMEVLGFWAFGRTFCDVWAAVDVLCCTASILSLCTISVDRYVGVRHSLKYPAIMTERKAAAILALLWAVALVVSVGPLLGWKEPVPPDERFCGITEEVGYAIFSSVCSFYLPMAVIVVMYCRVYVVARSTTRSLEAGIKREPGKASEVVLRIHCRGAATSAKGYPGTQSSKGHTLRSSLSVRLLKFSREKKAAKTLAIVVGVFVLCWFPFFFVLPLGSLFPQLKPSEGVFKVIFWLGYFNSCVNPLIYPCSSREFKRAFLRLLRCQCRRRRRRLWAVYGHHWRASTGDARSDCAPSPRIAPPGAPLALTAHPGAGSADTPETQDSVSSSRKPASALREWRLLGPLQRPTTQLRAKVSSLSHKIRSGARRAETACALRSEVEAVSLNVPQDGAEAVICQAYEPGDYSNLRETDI
T3 sequence (P43140 whole entry): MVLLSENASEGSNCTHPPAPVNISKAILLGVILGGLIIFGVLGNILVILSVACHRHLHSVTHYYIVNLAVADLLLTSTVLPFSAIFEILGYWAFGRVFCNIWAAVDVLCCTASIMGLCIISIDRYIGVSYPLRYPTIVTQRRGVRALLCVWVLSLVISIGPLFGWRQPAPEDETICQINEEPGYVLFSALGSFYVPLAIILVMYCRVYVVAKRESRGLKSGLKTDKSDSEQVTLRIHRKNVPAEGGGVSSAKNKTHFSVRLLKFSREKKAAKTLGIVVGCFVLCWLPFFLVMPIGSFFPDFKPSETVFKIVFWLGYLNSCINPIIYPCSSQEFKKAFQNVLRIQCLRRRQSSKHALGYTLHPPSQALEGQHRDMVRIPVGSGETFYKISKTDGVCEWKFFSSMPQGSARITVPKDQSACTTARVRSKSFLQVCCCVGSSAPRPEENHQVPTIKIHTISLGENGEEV
How it was run: as §2

[5] = target: T2, Adrenergic receptor alpha-1 (Rattus norvegicus); conditions: Vas deferens
[6] = target: T2, Adrenergic receptor alpha-1 (Rattus norvegicus); conditions: Vas deferens; remark: listed apart in the source
[7] = target: T3, Adrenergic receptor alpha-1; assay: (§3) Tested for alpha adrenergic receptor agonistic activity on isolated rat vas deferens; assay type: functional, tissue-based
How it was run: as §2

[8] = target: T2, Adrenergic receptor alpha-1 (Rattus norvegicus); assay: as §3; assay type: functional, tissue-based
How it was run: as §2

Structure (SMILES): COc1ccc(OC)c(C(O)CNC(C)C)c1 (stereo not drawn)
- pA10 [1]: 4.08
- pA2-pA10 [2]: 0.26
- pA10 [2]: 2.48
- pA2 [3]: 4.77

Structure (SMILES): COc1ccc(OC)c(C(O)CN)c1 (stereo not drawn) [DESGLYMIDODRINE]
- pA2 [4]: 4.04
- pD2 [5]: 5.15
- pA2-pA10 [2]: 0.74
- pA10 [2]: 3.3
- pD10 [6]: 6

Structure (SMILES): COc1ccc(OC)c(C2CNCCO2)c1 (stereo not drawn)
- pA2 [4]: 3.4
- pA2-pA10 [2]: 0.45
- pA10 [2]: 2.95

Structure (SMILES): COc1ccc(OC)c(C(O)C(C)N)c1 (stereo not drawn)
- pD2 [5]: 4.42
- pD10 [6]: 5.61

Structure (SMILES): COc1ccc(OC)c(C2OCCNC2C)c1 (stereo not drawn)
- pA2 [4]: 3.48
- pA2-pA10 [2]: 0.27
- pA10 [2]: 3.2

Structure (SMILES): CNCC(O)c1cc(OC)ccc1OC (stereo not drawn)
- pA2 [7]: 3.91
- pA10 [8]: 3.16
- pD2 [8]: 5.22
- pD10 [8]: 6.07

Structure (SMILES): COc1ccc(OC)c(C2CN(C)CCO2)c1 (stereo not drawn)
- pA2 [4]: 3.61
- pA2-pA10 [2]: 0.76
- pA10 [2]: 2.85

Structure (SMILES): COc1ccc(OC)c(C2CN(C(C)C)CCO2)c1 (stereo not drawn)
- pA2 [4]: 3.14
- pA2-pA10 [2]: 0.19
- pA10 [2]: 2.95

Structure (SMILES): Cc1ccc(N(CC2=NCCN2)c2cccc(O)c2)cc1
- pA10 [8]: 6.02

From ChEMBL document CHEMBL1122331, “Conformational effects on the activity of drugs. 10. Synthesis, conformation, and pharmacological properties of 1-(2,5-dimethoxyphenyl)-2-aminoethanols and their morpholine analogues” (J Med Chem, 1983)
